The source of these data is PubChem BioAssay.

Calls of active or inactive are those of the source.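 Rule for the calls, unless noted: active = Her2 level under about 52% in both replicate screens, with viability over 70% of control (limit read from the data); inconclusive = Her2 under the limit in one screen only, or viability under 70%; inactive = Her2 level above the set limit.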

Experiment [1] is described as follows: Her2 expression decrease, cell viability multiplex – SKBR3 breast tumor cells, AlphaScreen, ATP viability, primary screen (AID 461).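 For Her2 level: lower value means less Her2 protein in the cells.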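 For viability: percent of carrier control wells set as 100% viability.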 The settings on record: SKBR3 Her2 protein level, 18-24 h, measured here: SKBR3 viability, ATP luminescence, at 10 µM. In general terms: Alpha assays give light when donor and acceptor beads are brought close together.
In experiment [2] the target is Receptor tyrosine-protein kinase erbB-2 (Homo sapiens) (UniProt P04626). The description is as above. As to conditions: 18-24 h, at 10 µM, stronger effect = lower value.
Chain of Receptor tyrosine-protein kinase erbB-2 (Homo sapiens) (P04626 whole entry, looked up): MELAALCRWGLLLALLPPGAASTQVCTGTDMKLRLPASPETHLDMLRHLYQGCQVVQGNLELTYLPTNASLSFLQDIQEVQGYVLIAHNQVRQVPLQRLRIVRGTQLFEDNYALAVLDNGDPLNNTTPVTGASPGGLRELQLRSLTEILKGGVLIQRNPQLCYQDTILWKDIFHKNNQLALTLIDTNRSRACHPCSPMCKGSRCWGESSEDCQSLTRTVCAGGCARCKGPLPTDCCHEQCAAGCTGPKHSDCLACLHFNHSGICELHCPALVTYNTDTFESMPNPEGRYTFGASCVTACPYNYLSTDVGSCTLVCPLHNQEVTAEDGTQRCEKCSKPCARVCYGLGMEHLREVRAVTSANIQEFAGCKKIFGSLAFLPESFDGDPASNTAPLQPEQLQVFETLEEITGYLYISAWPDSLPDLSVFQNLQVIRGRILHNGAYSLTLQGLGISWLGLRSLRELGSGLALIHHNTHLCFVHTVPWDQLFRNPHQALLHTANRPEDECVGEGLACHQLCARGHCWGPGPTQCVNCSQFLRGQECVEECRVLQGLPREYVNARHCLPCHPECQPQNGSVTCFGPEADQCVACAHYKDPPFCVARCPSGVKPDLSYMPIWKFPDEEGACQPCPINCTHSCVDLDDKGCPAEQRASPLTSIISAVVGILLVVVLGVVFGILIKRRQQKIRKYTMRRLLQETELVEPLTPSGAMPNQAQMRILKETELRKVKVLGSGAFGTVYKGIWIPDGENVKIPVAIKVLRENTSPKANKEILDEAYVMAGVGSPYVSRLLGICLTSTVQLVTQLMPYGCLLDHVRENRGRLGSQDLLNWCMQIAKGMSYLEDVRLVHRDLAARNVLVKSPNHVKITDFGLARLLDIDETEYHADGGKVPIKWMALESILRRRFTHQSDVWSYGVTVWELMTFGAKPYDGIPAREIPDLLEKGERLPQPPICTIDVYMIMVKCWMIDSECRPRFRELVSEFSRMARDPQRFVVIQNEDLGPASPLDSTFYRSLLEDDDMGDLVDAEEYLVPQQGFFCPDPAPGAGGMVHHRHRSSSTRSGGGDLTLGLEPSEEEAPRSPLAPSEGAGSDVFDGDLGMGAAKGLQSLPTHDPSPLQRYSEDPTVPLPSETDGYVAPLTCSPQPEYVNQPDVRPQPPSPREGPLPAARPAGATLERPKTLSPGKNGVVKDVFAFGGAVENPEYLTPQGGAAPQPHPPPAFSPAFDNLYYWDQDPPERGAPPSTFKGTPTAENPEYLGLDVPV
Experiment [3] can be described thus: reduced viability of SK-BR-3 breast cancer cells – cell-based, 24 h, human, pilot screen (AID 572;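 active = viability at or below 10% of carrier control in both of two separate runs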;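 note: compound exposure lasted between 18 and 24 h rather than exactly 24 h; 100% = carrier-treated control wells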). The settings on record: SK-BR-3 viability, CellTiter-Glo luminescence, at 10 µM, stronger effect = lower value. A general note: Cellular ATP, detected with luciferase, serves as a proxy for viable cell number.
Experiment [4] is described as follows: HUVEC growth inhibition – cell-based, human, primary screen (AID 575;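 active = viability at or below 30% in both replicate assays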;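 note: 100% = median of untreated cell wells with 0.1% DMSO on each plate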). As to conditions: HUVEC proliferation, CellTiter-Glo luminescence, 72 h; at 10 µM; stronger effect = lower value. The method, boiled down:
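Test system: primary human umbilical vein endothelial cells; medium: endothelial basal medium with 2% FBS plus growth supplements; dosing: 10 µM compound only; times: 72 h treatment at 37 °C; signal: CTG luminescence; read-out: % viability relative to median vehicle-well signal on each plate; control set: vehicle and MePR control wells; plate: 384-well, collagen-coated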

The nature of experiment [5]: H69AR cell proliferation blockers – human, duplicate replicates, primary screen (AID 580;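 active = viability at or under a set limit in both replicates, limit being median viability minus 3 SD, cut at about 48% in these data, passing the limit was not always enough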;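 note: 100% = mean luminescence of untreated wells and 0% = no signal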). The settings on record: H69AR lung tumor cells viability, ATP luminescence, 72 h; at 10 µM; stronger effect = lower value.
Experiment [6] in a line: MRP1 drug-resistance reversers in H69AR cells – cell-based, doxorubicin co-treatment, pilot screen (AID 601;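 active = viability loss from added drug above about 55%, and viability with drug at most 40%, in both replicates, limit read from the data, passing the limit was not always enough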). As to conditions: CellTiter-Glo, 72 h, at 10 µM; for differential viability (reversal): stronger effect = higher value.
Experiment [7] is described as follows: yeast transport mutant growth inhibition pilot in 384-well plates, post-Golgi transport modulator project (AID 636; in the data active = inhibition above about 31%). As to conditions: absorbance 615 nm, about 18 h, stronger effect = higher value.
A short description of experiment [8]: growth suppression of yeast trafficking mutant, preliminary HTS, modulators of trafficking downstream of Golgi apparatus project, 1536-format plate, OD 615 nm (AID 637; in the data active = inhibition above about 30%). The settings on record: yeast transport mutant growth, absorbance 615 nm, 18 h; stronger effect = higher value.
[9] abbreviates: H69AR cells + 2 uM doxorubicin, measured here: viability with 2 uM doxorubicin, stronger effect = lower value.
The mark [10] stands for this setting: H69AR cells, compound alone cytotoxicity.

In general, viability refers to a read-out of living cells in per cent, often relative to untreated cells. One may read the inhibition as the drop in the measured response relative to a control, in per cent. In the case of `CCOc1ccc(C2CC(=O)NC3=C2C(=O)CCC3)cc1Cl` (stereo not given), the viability was 108% in experiment [1]; 108% (inactive) in experiment [3]; 88.4% (inactive) in experiment [4]; 99.4% (inactive) in experiment [5]; 85.2% in experiment [6] (setting [9]); 99.4% in experiment [6] (setting [10]). The Her2 level in experiment [2] is 97.5% (inactive). Moreover, the differential viability (reversal) in experiment [6] (H69AR cells + 2 uM doxorubicin) is 14.2% (inactive). For the same compound, the inhibition in experiment [7] is -4.21% (inactive); in experiment [8], 0% (inactive).
Take `COc1cc(OC)cc(-n2nnnc2SCC(=O)N2CCCC2)c1`: the viability was 87% in experiment [1]; 87% (inactive) in experiment [3]; 94.9% (inactive) in experiment [4]; 87.4% (inactive) in experiment [5]; 92% in experiment [6] (setting [9]); 87.4% in experiment [6] (setting [10]). For the same compound, the Her2 level in experiment [2] is 79% (inactive). In experiment [6] (H69AR cells + 2 uM doxorubicin), the differential viability (reversal) is -4.62% (inactive). Also, the inhibition in experiment [7] is -2.11% (inactive); in experiment [8], 0.36% (inactive).
Turning to `Cn1c2ccc(F)cc2c2ncn(CCN3CCOCC3)c(=O)c21`, the viability in experiment [1] is 88.5%; in experiment [3], 88.5% (inactive); in experiment [4], 98.6% (inactive); in experiment [5], 97.4% (inactive); in experiment [6] (setting [9]), 90.4%; in experiment [6] (setting [10]) it was 97.4%. Further, the Her2 level in experiment [2] is 82.5% (inactive). For the same compound, in experiment [6] (H69AR cells + 2 uM doxorubicin), the differential viability (reversal) was 6.95% (inactive). In addition, the inhibition in experiment [7] was -6% (inactive); in experiment [8], -3.02% (inactive).
Regarding `Cc1cc(C)nc(N2CCC(C(=O)NC3CCCCCC3)CC2)n1`, the viability is 92.5% in experiment [1]; 92.5% (inactive) in experiment [3]; 111% (inactive) in experiment [4]; 96.1% (inactive) in experiment [5]; 94.5% in experiment [6] (setting [9]); 96.1% in experiment [6] (setting [10]). The Her2 level in experiment [2] was 99% (inactive). In experiment [6] (H69AR cells + 2 uM doxorubicin), the differential viability (reversal) was 1.6% (inactive). Further, the figures for the inhibition in experiment [7] and in experiment [8] were -4.8% (inactive) and 1.13% (inactive), respectively.
With `N#CCCn1ccc(NC(=O)c2ccc(Cl)cc2)n1`, the viability is 79% in experiment [1]; 79% (inactive) in experiment [3]; 102% (inactive) in experiment [4]; 97% (inactive) in experiment [5]; 88.1% in experiment [6] (setting [9]); 97% in experiment [6] (setting [10]). In addition, the Her2 level in experiment [2] was 87.5% (inactive). Further, in experiment [6] (H69AR cells + 2 uM doxorubicin), the differential viability (reversal) is 8.88% (inactive). The inhibition is -5.27% (inactive) in experiment [7] and -0.66% (inactive) in experiment [8].
Turning to `O=C1CSC(c2cccc(F)c2)N1c1ccccc1F` (stereo not given), the viability in experiment [1] was 86%; in experiment [3], 86% (inactive); in experiment [4], 98.8% (inactive); in experiment [5] it was 97.5% (inactive); in experiment [6] (setting [9]), 88.2%; in experiment [6] (setting [10]) it was 97.5%. Besides, the Her2 level in experiment [2] is 102% (inactive). The differential viability (reversal) in experiment [6] (H69AR cells + 2 uM doxorubicin) is 9.31% (inactive). The inhibition in experiment [7] is -4.87% (inactive); in experiment [8] it was 7.38% (inactive).
As to `O=C(c1ccc(Cl)cc1)N(Cc1cccs1)C1CCS(=O)(=O)C1` (stereo not given), the viability in experiment [1] is 100%; in experiment [3], 100% (inactive); in experiment [4], 117% (inactive); in experiment [5], 89.2% (inactive); in experiment [6] (setting [9]), 97.6%; in experiment [6] (setting [10]), 89.2%. Also, the Her2 level in experiment [2] was 138% (inactive). The differential viability (reversal) in experiment [6] (H69AR cells + 2 uM doxorubicin) is -8.41% (inactive). The figures for the inhibition in experiment [7] and in experiment [8] were -3.29% (inactive) and 7.7% (inactive), respectively.
On to `CC(=O)N1CCN=C1SCc1c(F)cccc1Cl`, for which the viability in experiment [1] was 102%; in experiment [3] it was 102% (inactive); in experiment [4], 73.1% (inactive); in experiment [5], 78.8% (inactive); in experiment [6] (setting [9]), 83.8%; in experiment [6] (setting [10]) it was 78.8%. Moreover, the Her2 level in experiment [2] was 105% (inactive). Also, the differential viability (reversal) in experiment [6] (H69AR cells + 2 uM doxorubicin) was -5.06% (inactive). For the same compound, the results for the inhibition in experiment [7] and in experiment [8] were 3.85% (inactive) and -1% (inactive), respectively.
Take `COc1ccc(C2=NOC(C(=O)NCc3ccc(F)cc3)C2)cc1OC` (stereo not given): the viability in experiment [1] is 95.5%; in experiment [3], 95.5% (inactive); in experiment [4], 42% (inactive); in experiment [5], 29.3% (active); in experiment [6] (setting [9]), 63.9%; in experiment [6] (setting [10]), 29.3%. For the same compound, the Her2 level in experiment [2] is 87.5% (inactive). Moreover, in experiment [6] (H69AR cells + 2 uM doxorubicin), the differential viability (reversal) is -34.5% (inactive). Also, the inhibition was -1.32% (inactive) in experiment [7] and 5.4% (inactive) in experiment [8].
With `Cc1ccc(S(=O)(=O)C2(C(=O)Nc3nccs3)CC2)cc1`, the viability in experiment [1] is 95%; in experiment [3], 95% (inactive); in experiment [4], 93.7% (inactive); in experiment [5] it was 101% (inactive); in experiment [6] (setting [9]) it was 95%; in experiment [6] (setting [10]), 101%. Moreover, in experiment [2], the Her2 level is 95% (inactive). Moreover, the differential viability (reversal) in experiment [6] (H69AR cells + 2 uM doxorubicin) is 5.59% (inactive). Further, the figures for the inhibition in experiment [7] and in experiment [8] were -2.44% (inactive) and -2.33% (inactive), respectively.
Regarding `Cc1c(C(=O)N2CCCC2)sc(NC(=O)c2cccs2)c1C#N`, the viability is 106% in experiment [1]; 106% (inactive) in experiment [3]; 98.1% (inactive) in experiment [4]; 89.9% (inactive) in experiment [5]; 90.2% in experiment [6] (setting [9]); 89.9% in experiment [6] (setting [10]). The Her2 level in experiment [2] is 91.5% (inactive). The differential viability (reversal) in experiment [6] (H69AR cells + 2 uM doxorubicin) was -0.35% (inactive). The inhibition in experiment [7] was -3.6% (inactive); in experiment [8], -5.81% (inactive).
For `O=S(=O)(CCOc1ccccc1)c1nc2ccccc2[nH]1`, the viability in experiment [1] was 104%; in experiment [3] it was 104% (inactive); in experiment [4], 54.7% (inactive); in experiment [5] it was 1.98% (active); in experiment [6] (setting [9]), 1.77%; in experiment [6] (setting [10]) it was 1.98%. Moreover, in experiment [2], the Her2 level was 18.5% (active). In addition, the differential viability (reversal) in experiment [6] (H69AR cells + 2 uM doxorubicin) was 0.22% (inactive). The inhibition in experiment [7] was -3.95% (inactive); in experiment [8], 3.11% (inactive).
For `COc1ccc(-n2c(SCC(=O)c3c(N)n(C)c(=O)n(C)c3=O)nc3ccccc32)cc1`, the viability in experiment [1] was 105%; in experiment [3] it was 105% (inactive); in experiment [4], 90% (inactive); in experiment [5], 98.5% (inactive); in experiment [6] (setting [9]), 86%; in experiment [6] (setting [10]), 98.5%. Moreover, in experiment [2], the Her2 level is 71.5% (inactive). Besides, the differential viability (reversal) in experiment [6] (H69AR cells + 2 uM doxorubicin) is 12.6% (inactive). The inhibition was -4.73% (inactive) in experiment [7] and 1.9% (inactive) in experiment [8].
`CC(C(=O)NCCCN1CCOCC1)n1cccc1C(=O)c1ccccc1` (stereo not given): the viability was 90% in experiment [1]; 90% (inactive) in experiment [3]; 97.4% (inactive) in experiment [4]; 95% (inactive) in experiment [5]; 89.3% in experiment [6] (setting [9]); 95% in experiment [6] (setting [10]). Moreover, the Her2 level in experiment [2] is 76.5% (inactive). Moreover, the differential viability (reversal) in experiment [6] (H69AR cells + 2 uM doxorubicin) was 5.71% (inactive). Further, the figures for the inhibition in experiment [7] and in experiment [8] were -2.37% (inactive) and 0% (inactive), respectively.
